According to ChEMBL document CHEMBL1127376, “Agents combining thromboxane receptor antagonism with thromboxane synthase inhibition: [[[2-(1H-imidazol-1-yl)ethylidene]amino]oxy]alkanoic acids” (J Med Chem, 1994):
pIC50: −log10 of the molar value.

Legend:
[1] = molecular target: T1, Thromboxane A2 receptor (Homo sapiens, UniProt P21731); assay: In vitro thromboxane-A2 receptor binding affinity to displace by 50% [3H]-SQ 29548 binding from washed human platelets
T1 sequence (P21731 whole entry): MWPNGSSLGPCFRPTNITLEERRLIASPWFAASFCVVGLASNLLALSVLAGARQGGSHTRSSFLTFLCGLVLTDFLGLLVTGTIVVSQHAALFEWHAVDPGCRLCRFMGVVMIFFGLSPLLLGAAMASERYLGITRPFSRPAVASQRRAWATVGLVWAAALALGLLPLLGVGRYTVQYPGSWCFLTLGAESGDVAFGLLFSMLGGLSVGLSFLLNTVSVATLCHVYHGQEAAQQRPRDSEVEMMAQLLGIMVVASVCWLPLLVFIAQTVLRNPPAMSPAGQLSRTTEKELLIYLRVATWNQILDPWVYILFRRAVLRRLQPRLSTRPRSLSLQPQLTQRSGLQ

[2] = molecular target: T2, Thromboxane-A synthase (Rattus norvegicus) (UniProt P49430); assay: Tested for the in vitro inhibition of thromboxane-A2 synthase in rat whole blood during clotting at 37 degrees Celsius at >1 uM; assay type: tissue-based
T2 sequence (whole entry): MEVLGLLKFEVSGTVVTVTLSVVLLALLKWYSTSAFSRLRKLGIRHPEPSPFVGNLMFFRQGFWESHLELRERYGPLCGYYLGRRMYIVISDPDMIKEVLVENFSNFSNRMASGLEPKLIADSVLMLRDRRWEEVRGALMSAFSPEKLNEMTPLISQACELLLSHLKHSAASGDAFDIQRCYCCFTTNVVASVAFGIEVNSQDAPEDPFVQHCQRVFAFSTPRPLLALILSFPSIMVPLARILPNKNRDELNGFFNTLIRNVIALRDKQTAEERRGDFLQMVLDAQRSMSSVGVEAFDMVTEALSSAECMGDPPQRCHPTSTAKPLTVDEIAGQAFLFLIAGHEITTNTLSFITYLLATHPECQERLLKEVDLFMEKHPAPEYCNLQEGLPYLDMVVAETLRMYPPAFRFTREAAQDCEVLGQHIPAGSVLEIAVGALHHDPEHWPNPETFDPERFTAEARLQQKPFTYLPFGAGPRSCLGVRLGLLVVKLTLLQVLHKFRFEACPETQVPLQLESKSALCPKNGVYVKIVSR
Outline: (§1)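 Rat whole blood allowed to clot 1 h at 37 °C with test agent, then spun for serum, stored -20 °C. Serum TxB2 measured by RIA with [3H]TxB2 and rabbit antiserum, incubated 16–24 h at 4 °C, charcoal separation, scintillation counting.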

[3] = molecular target: T3, Thromboxane-A synthase (Rattus norvegicus, UniProt P49430); assay: In vitro inhibition of thromboxane-A2 synthase in rat whole blood during clotting at 37 degrees Centigrade; assay type: tissue-based; outline: as §1
T3 sequence (P49430 whole entry): T2 sequence (whole entry)

[4] = molecular target: T2, Thromboxane-A synthase (Rattus norvegicus); assay: Tested for in vitro inhibition of TxA synthase in rat whole blood at 1 uM; assay type: tissue-based
[5] = species: Homo sapiens; assay: Tested in vitro for the umolar concentration required to inhibit U-46,619-induced platelet aggregation in human platelet rich plasma (PRP); assay type: functional
Outline: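 Citrated human blood (3.8%, 9:1), PRP by centrifugation. PRP preincubated 5 min at 37 °C with vehicle or compound, then challenged with a submaximal U46619 concentration chosen from a concentration–response curve. Aggregation followed by photoelectric aggregometry.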

Row | Compound | pIC50 [1] | inhibition [2] | pIC50 [3] | inhibition [4] | pIC50 [5]
1 | CS(=O)(=O)c1ccc(CC(/C(=N/OCCCCC(=O)O)C2CCCCC2)n2ccnc2)cc1 (centres undefined) | 6.64 | 32% | < 6.00 |  | 
2 | O=C(O)CCCO/N=C(/Cn1ccnc1)C1CCCCC1 | 4.31 |  | < 6.00 | 44% | 
3 | COc1ccc(CC(/C(=N/OCCCCC(=O)O)C2CCCCC2)n2ccnc2)cc1 (centres undefined) | 7.15 |  | 6.49 |  | 
4 | O=C(O)CCCCO/N=C(\C1CCCCC1)C(Cc1ccccn1)n1ccnc1 (centres undefined) | 5.48 |  | 6.52 |  | 
5 | CCCCCC/C(Cn1ccnc1)=N\OCCCCC(=O)O | 4.71 |  | 6.44 |  | 
6 | O=C(O)CCCCO/N=C(\C1CCCCC1)C(CC1CCCCC1)n1ccnc1 (centres undefined) | 5.72 | 43% | < 6.00 |  | 
7 | O=C(O)CCCCO/N=C(/c1cccnc1)c1cccc(C(F)(F)F)c1 [RIDOGREL] | 5.68 |  | 7.52 |  | 5.48
8 | O=C(O)CCCCO/N=C(\Cn1ccnc1)C1CCCCC1 | 4.27 |  | 7.40 |  | 5.61
9 | O=C(O)CCCCO/N=C(\C1CCCCC1)C(Cc1cnccn1)n1ccnc1 (centres undefined) | 6.72 |  | 7.15 |  | 
10 | O=C(O)CCCCO/N=C(\c1ccccc1)C(Cc1ccccc1)n1ccnc1 (centres undefined) | 6.77 |  | 7.30 |  | 6.43
11 | Cc1ccc(CC(/C(=N/OCCCCC(=O)O)C2CCCCC2)n2ccnc2)cc1 (centres undefined) | 7.15 |  | 6.85 |  | 
12 | O=C(O)CCCCO/N=C(\C1CCCCC1)C(Cc1ccco1)n1ccnc1 (centres undefined) | 6.55 |  | 7.00 |  | 
13 | O=C(O)CCCCO/N=C(\c1ccccc1)C(Cc1ccc(F)cc1)n1ccnc1 (centres undefined) | 7.40 |  | 6.41 |  | 6.68
14 | C/C(=N\OCCCCC(=O)O)C(Cc1ccccc1)n1ccnc1 (centres undefined) | 4.63 |  | 6.70 |  | 
15 | O=C(O)CCCCCO/N=C(\Cn1ccnc1)c1ccccc1 | 4.13 |  | < 6.00 | 2% | 
16 | O=C(O)CCCCO/N=C(/C1CCCCC1)C(Cc1cccc(F)c1)n1ccnc1 (centres undefined) | 6.85 |  | 6.60 |  | 
17 | CC(C)(CCO/N=C(\c1ccccc1)C(Cc1ccccc1)n1ccnc1)CC(=O)O (centres undefined) | 6.64 |  | 6.28 |  | 
18 | O=C(O)/C=C/CCCO/N=C(\c1ccccc1)C(Cc1ccccc1)n1ccnc1 (centres undefined) | 5.98 | 47% | < 6.00 |  | 
19 | O=C(O)CCCCCO/N=C(\c1ccccc1)C(Cc1ccccc1)n1ccnc1 (centres undefined) | 6.80 |  | 5.96 |  | 
20 | CC(C)(CCCO/N=C(\c1ccccc1)C(Cc1ccccc1)n1ccnc1)C(=O)O (centres undefined) | 5.38 |  | 6.12 |  | 
21 | O=C(O)CCCCO/N=C(/C1CCCCC1)C(Cc1ccccc1)n1ccnc1 (centres undefined) | 6.01 |  | 7.00 |  | 
22 | O=C(O)CCCCO/N=C(\C1CCCCC1)C(Cc1cccc(F)c1)n1ccnc1 (centres undefined) | 7.52 |  | 6.57 |  | 
23 | O=C(CCCCO/N=C(\C1CCCCC1)C(Cc1ccccc1)n1ccnc1)NO (centres undefined) | 6.28 |  | 6.15 |  | 
24 | O=C(O)CCCCO/N=C(\C1CCCCC1)C(Cc1ccccc1F)n1ccnc1 (centres undefined) | 6.52 |  | 6.46 |  | 
25 | O=C(O)CCCCO/N=C(\c1ccc(Br)cc1)C(Cc1ccccc1)n1ccnc1 (centres undefined) | 5.62 | 15% | < 6.00 |  | 
26 | CCCCCC/C(=N\OCCCCC(=O)O)C(Cc1ccccc1)n1ccnc1 (centres undefined) | 5.52 |  | 7.30 |  | 

Row | Compound | pIC50 [1] | inhibition [2] | pIC50 [3] | inhibition [4] | pIC50 [5]
27 | O=C(O)Cc1ccc(CCNS(=O)(=O)c2ccc(Cl)cc2)cc1 [DALTROBAN] |  |  | < 4.00 |  | 
28 | O=C(O)CCCCO/N=C(/Cn1ccnc1)C1CCCCC1 | 4.56 |  | 6.19 |  | 
29 | CSc1ccc(/C(=N\OCCCCC(=O)O)C(Cc2ccccc2)n2ccnc2)cc1 (centres undefined) | 5.12 | 49% | < 6.00 |  | 
30 | O=C(O)CCCO/N=C(\Cn1ccnc1)C1CCCCC1 | < 4.00 |  | < 6.00 | 8% | 
31 | O=C(O)CCCCO/N=C(\C1CCCCC1)C(Cc1ccc(C(F)(F)F)cc1)n1ccnc1 (centres undefined) | 7.30 |  | 6.05 |  | 
32 | CC(/C(=N/OCCCCC(=O)O)c1ccccc1)n1ccnc1 (centres undefined) | 4.14 | 37% | < 6.00 |  | 
33 | O=C(O)CCCCCO/N=C(/c1ccccc1)C(Cc1ccccc1)n1ccnc1 (centres undefined) | 6.01 | 26% | < 6.00 |  | 
34 | O=C(O)COCCO/N=C(\c1ccccc1)C(Cc1ccccc1)n1ccnc1 (centres undefined) | 6.06 | 28% | < 6.00 |  | 
35 | O=C(O)CCCCO/N=C(/c1ccccc1)C(Cc1ccccc1)n1ccnc1 (centres undefined) | 5.94 |  | 7.70 |  | 5.68
36 | O=C(O)CCCCO/N=C(\C1CCCCC1)C(Cc1ccccc1)n1ccnc1 (centres undefined) | 7.10 |  | 7.22 |  | 6.36
37 | CCOC(=O)CCCCO/N=C(\C1CCCCC1)C(Cc1ccccc1)n1ccnc1 (centres undefined) | 5.89 |  | 6.37 |  | 
38 | O=C(O)CCCO/N=C(\Cn1ccnc1)c1ccccc1 | < 4.00 |  | < 6.00 | 17% | 
39 | O=C(O)CCCCO/N=C(\C1CCCCC1)C(Cc1ccc(F)cc1)n1ccnc1 (centres undefined) | 7.70 |  | 6.43 |  | 6.52
40 | O=C(O)CCCCO/N=C(/c1ccccc1)C(Cc1ccc(Cl)cc1)n1ccnc1 (centres undefined) | 6.77 |  | 6.60 |  | 
41 | O=C(O)CCCCCO/N=C(\Cn1ccnc1)C1CCCCC1 | 4.62 |  | < 6.00 | 19% | 
42 | CC(/C(=N\OCCCCC(=O)O)c1ccccc1)n1ccnc1 (centres undefined) | 3.53 |  | 6.80 |  | 
43 | O=C(O)CCCCO/N=C(/Cn1ccnc1)c1ccccc1 | 4.34 |  | 6.57 |  | 
44 | CS(=O)(=O)c1ccc(/C(=N\OCCCCC(=O)O)C(Cc2ccccc2)n2ccnc2)cc1 (centres undefined) | 4.68 | 12% | < 6.00 |  | 
45 | O=C(O)CCCCO/N=C(\Cn1ccnc1)c1ccccc1 | 4.83 |  | 6.77 |  | 
46 | CCCCCC/C(Cn1ccnc1)=N/OCCCCC(=O)O | 4.91 |  | 7.40 |  | 
47 | O=C(O)/C=C/c1ccc(Cn2ccnc2)cc1 [OZAGREL] | < 4.00 |  |  |  | 
48 | O=C(O)CCCCO/N=C(/c1ccccc1)C(Cc1ccc(F)cc1)n1ccnc1 (centres undefined) | 6.28 |  | 7.22 |  | 6.55
49 | O=C(O)CCCCO/N=C(\Cn1ccnc1)c1cccnc1 | < 4.00 |  | < 6.00 | 24% | 
50 | O=C(O)CCCCO/N=C(\c1ccccc1)C(Cc1ccc(Cl)cc1)n1ccnc1 (centres undefined) | 7.40 |  | 6.05 |  | 
51 | O=C(O)/C=C/CCO/N=C(\c1ccccc1)C(Cc1ccccc1)n1ccnc1 (centres undefined) | 6.92 | 26% | < 6.00 |  | 
